Reference: ChEMBL document CHEMBL4145674, “Discovery of 3-Benzyl-1-( trans-4-((5-cyanopyridin-2-yl)amino)cyclohexyl)-1-arylurea Derivatives as Novel and Selective Cyclin-Dependent Kinase 12 (CDK12) Inhibitors” (J Med Chem, 2018)
Values after ≈ are worked out from the molar mass of the structure shown. Active and inactive are the calls of the source. No cut-off for these calls is given here.

What was measured:
CDK12/Cyclin K = CDK12/Cyclin K (Homo sapiens, UniProt Q9NYV4); assay: Inhibition of N-terminal FLAG-tagged human full-length CDK12 (1 to 1490 residues)/N-terminal His-tagged CycK (1 to 580 residues) expressed in Sf9 cells assessed as reduction in ATP-dependent ULight-4E-BP1 (Thr37/Thr46) substrate peptide phosphorylation pre-incubated for 60 mins by LANCE Ultra assay
CDK9/cyclin T1 = CDK9/cyclin T1 (Homo sapiens, UniProt P50750); type: protein-complex assay
[1] = molecular target: T1, Cyclin-dependent kinase 12 (Homo sapiens, UniProt Q9NYV4); assay: Inhibition of CDK12 in human SK-BR-3 cells assessed as reduction in RNA polymerase 2 Ser2 phosphorylation incubated for 4 hrs by; type: cell-based
Target sequence in this assay (Q9NYV4 whole entry): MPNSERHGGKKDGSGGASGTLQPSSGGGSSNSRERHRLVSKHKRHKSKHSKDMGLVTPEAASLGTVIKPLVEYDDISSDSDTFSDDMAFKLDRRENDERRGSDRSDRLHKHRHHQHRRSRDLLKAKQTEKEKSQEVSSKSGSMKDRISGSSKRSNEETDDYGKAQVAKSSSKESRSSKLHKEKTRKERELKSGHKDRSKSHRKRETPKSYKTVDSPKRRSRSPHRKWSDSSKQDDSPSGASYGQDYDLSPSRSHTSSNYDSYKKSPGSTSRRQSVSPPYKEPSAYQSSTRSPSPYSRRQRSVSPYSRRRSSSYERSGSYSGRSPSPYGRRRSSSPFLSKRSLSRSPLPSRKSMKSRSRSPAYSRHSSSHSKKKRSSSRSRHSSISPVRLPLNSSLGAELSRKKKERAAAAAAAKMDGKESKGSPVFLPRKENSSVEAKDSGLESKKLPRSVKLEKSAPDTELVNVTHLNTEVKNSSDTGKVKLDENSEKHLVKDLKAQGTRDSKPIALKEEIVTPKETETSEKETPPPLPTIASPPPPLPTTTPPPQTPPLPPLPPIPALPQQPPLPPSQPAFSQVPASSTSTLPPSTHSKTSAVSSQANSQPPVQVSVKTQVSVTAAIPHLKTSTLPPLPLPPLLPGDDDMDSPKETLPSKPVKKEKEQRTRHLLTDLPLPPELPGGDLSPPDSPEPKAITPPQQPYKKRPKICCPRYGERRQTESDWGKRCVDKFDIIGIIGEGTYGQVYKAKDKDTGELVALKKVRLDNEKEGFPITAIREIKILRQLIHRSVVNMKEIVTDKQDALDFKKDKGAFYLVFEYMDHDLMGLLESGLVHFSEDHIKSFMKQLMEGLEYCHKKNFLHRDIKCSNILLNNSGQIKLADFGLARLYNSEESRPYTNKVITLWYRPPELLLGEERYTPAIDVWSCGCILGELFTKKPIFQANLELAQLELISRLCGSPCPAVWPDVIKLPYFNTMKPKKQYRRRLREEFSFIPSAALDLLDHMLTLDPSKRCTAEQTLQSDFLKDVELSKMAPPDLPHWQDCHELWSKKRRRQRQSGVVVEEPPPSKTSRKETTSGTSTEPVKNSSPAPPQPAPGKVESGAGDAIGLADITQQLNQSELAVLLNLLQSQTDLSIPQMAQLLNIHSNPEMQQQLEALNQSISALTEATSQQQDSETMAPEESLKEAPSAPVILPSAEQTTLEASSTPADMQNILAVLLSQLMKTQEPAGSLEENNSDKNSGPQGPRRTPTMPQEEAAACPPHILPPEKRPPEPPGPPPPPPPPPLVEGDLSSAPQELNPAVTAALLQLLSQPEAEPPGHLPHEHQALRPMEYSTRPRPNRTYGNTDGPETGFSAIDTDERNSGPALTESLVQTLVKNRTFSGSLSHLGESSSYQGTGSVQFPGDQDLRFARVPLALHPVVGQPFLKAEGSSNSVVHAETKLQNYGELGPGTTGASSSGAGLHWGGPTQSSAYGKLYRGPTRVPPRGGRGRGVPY

CDK7/Cyclin H/MNAT1 = CDK7/Cyclin H/MNAT1 (Homo sapiens, UniProt P50613)
[2] = molecular target: Cyclin-dependent kinase 13/Cyclin-K (Homo sapiens, UniProt Q14004); assay: Inhibition of N-terminal FLAG-tagged human full-length CDK13 (1 to 1512 residues)/N-terminal His-tagged CycK (1 to 580 residues) expressed in Sf9 cells assessed as reduction in ATP-dependent ULight-4E-BP1 (Thr37/Thr46) substrate peptide phosphorylation pre-incubated for 60 mins by LANCE Ultra assay
CDK8/Cyclin C = CDK8/Cyclin C (Homo sapiens, UniProt P49336); assay: Inhibition of GST-tagged human CDK8/CycC (04 to 109 residues) using kinase tracer 236 probe incubated for 60 mins by TR-FRET assay; type: protein-complex assay
[3] = Solubility in aqueous buffer solution at pH 6.8 by UV absorbance spectroscopy; type: physicochemical
Procedure, shortened: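 Compound in DMSO spiked into aqueous buffer pH 6.8 and incubated. Precipitate removed by filtration, dissolved compound quantified by UV absorbance of the filtrate.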

[4] = Partition coefficient between 1-octanol and aqueous buffer, log D of the compound at pH 7.4 buffer by chromatography; type: physicochemical; settings: 1-octanol/aqueous buffer
Procedure, shortened: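 log D as octanol/buffer partition at pH 7.4, determined chromatographically.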

[5] = Permeability of the compound at 10 umol/L incubated for 3 hrs by LC/MS/MS detection based PAMPA method; type: ADME; settings: read-out: permeability
Procedure, shortened: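 PAMPA: donor buffer pH 7.4 holding 10 μmol/L compound; acceptor filter coated with GIT-0 lipid, acceptor sink buffer. 3 h at room temperature. Compound in donor and acceptor wells quantified by LC/MS/MS.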

SK-BR-3 = assay: Growth inhibition of human SK-BR-3 cells incubated for 72 hrs by cell-titer-Glo luminescent cell viability assay; type: functional; settings: SK-BR-3, 72 h
Procedure, shortened: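 SK-BR-3 (ATCC) kept in medium with 10% FBS, penicillin and streptomycin, subcultured every 3 days. 3 × 10^3 cells seeded, left overnight, then compound diluted in culture medium added. Viability by CellTiter-Glo luminescence after 72 h.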

[6] = molecular target: T2, Serine/threonine-protein kinase TAO1 (Homo sapiens) (UniProt Q7L7X3); assay: Inhibition of N-terminal GST tagged recombinant human TAOK1 (1 to 314 residues) expressed in baculovirus infected Sf9 cells at 1 uM
T2 sequence (whole entry): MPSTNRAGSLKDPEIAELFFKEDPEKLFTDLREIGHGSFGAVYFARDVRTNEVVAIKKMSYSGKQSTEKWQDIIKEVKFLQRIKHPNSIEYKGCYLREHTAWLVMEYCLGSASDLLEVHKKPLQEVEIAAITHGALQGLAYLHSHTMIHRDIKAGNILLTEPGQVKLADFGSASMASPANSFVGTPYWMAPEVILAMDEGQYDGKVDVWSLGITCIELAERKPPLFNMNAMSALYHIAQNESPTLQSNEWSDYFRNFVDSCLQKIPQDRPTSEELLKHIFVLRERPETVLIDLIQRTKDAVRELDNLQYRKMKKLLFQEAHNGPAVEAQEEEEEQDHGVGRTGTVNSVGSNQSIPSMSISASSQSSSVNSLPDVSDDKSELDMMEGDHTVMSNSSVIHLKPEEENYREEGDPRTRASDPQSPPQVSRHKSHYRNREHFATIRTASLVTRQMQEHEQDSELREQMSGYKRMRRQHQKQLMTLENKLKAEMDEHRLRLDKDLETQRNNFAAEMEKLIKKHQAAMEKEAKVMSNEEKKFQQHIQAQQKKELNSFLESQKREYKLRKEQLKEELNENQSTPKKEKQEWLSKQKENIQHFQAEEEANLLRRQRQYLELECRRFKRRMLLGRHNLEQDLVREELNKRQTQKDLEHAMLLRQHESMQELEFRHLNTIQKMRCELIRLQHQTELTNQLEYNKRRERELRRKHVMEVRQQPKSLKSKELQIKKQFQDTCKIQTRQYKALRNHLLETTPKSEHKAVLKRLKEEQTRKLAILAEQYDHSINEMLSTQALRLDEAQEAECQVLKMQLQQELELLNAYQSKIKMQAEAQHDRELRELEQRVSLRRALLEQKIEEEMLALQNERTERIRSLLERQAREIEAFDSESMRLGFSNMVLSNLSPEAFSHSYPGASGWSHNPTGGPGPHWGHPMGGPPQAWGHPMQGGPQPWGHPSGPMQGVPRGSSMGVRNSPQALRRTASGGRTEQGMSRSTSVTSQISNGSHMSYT

[7] = molecular target: T3, Dual specificity tyrosine-phosphorylation-regulated kinase 2 (Homo sapiens) (UniProt Q92630); assay: Inhibition of N-terminal GST tagged recombinant full-length human DYRK2 expressed in Escherichia coli at 1 uM
T3 sequence (whole entry): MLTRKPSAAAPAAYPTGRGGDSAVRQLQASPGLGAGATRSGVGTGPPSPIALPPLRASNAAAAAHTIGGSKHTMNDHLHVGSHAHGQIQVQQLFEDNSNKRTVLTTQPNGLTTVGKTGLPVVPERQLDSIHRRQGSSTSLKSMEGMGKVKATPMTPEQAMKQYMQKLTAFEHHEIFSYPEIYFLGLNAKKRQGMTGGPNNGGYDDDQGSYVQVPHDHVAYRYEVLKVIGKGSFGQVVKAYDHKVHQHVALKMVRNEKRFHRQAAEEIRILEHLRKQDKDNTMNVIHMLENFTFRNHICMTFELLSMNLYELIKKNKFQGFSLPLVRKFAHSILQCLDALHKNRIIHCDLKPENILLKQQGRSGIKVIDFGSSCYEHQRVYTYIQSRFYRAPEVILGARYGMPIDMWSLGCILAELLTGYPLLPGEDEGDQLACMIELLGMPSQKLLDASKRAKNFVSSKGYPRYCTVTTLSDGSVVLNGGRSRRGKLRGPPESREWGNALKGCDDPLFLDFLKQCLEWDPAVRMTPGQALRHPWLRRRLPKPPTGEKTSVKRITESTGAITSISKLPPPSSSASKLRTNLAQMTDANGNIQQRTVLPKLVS

[8] = molecular target: STE20/SPS1-related proline-alanine-rich protein kinase (Homo sapiens) (UniProt Q9UEW8); assay: Inhibition of N-terminal His tagged recombinant full-length human STK39 expressed in baculovirus infected Sf9 cells at 1 uM
[9] = molecular target: T1, Cyclin-dependent kinase 12; assay: Time dependent inhibition of human CDK12 incubated for 0 to 5 hrs using ULight-4E-BP1 (Thr37/Thr46) substrate by LANCE system based assay
Target sequence in this assay (Q9NYV4 whole entry, looked up): as the sequence (Q9NYV4 whole entry) above

CDK7/Cyclin H/MNAT1, sequence (P51946 whole entry, the tested form may be a part): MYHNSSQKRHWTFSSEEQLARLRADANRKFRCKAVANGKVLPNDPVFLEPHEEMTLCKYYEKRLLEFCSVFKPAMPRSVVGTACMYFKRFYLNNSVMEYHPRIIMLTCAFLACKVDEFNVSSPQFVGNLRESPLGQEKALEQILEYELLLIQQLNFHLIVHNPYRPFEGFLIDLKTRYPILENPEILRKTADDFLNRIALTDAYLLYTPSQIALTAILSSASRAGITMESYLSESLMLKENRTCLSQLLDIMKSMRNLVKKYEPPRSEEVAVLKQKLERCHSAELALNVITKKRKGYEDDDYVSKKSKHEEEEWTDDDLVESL
CDK7/Cyclin H/MNAT1, sequence (P50613 whole entry, the tested form may be a part): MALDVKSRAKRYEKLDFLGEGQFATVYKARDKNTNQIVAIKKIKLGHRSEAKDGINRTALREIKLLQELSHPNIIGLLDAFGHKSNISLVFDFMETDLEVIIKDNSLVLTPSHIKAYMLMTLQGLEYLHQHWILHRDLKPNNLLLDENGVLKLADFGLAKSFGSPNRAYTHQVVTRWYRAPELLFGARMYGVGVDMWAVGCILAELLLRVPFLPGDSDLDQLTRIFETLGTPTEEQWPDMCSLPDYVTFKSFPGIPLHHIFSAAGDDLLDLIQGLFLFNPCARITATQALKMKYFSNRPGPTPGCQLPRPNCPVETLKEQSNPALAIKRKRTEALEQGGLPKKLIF
CDK7/Cyclin H/MNAT1, sequence (P51948 whole entry, further chain, the tested form may be a part): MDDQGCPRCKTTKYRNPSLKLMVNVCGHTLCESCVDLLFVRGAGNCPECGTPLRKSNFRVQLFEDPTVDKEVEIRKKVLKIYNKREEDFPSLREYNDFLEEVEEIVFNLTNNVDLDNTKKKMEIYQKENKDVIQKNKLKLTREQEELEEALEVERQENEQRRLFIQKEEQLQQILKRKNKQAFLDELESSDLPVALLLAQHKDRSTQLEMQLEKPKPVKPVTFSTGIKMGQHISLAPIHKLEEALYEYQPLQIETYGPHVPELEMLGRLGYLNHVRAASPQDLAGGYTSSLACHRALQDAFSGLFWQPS
CDK9/cyclin T1, sequence (O60563 whole entry): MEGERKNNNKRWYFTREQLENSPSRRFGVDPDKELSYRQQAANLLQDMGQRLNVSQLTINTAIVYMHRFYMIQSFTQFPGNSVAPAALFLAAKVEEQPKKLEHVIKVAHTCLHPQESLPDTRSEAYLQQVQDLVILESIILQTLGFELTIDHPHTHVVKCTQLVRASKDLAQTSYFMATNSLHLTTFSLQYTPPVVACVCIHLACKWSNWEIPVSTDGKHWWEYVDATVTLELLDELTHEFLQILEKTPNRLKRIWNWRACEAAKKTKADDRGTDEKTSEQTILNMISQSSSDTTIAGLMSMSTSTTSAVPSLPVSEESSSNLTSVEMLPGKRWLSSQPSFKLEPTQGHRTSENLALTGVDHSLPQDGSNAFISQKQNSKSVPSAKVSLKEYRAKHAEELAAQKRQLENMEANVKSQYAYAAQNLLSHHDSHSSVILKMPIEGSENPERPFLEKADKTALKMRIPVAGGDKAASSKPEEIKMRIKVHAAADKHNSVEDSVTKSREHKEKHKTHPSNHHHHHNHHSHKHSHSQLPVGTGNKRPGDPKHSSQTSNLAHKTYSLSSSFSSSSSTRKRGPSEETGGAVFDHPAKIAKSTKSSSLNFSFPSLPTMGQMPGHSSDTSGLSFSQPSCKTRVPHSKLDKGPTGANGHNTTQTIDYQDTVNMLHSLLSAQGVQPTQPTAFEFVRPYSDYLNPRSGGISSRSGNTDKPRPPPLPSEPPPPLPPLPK
CDK9/cyclin T1, sequence (P50750 whole entry): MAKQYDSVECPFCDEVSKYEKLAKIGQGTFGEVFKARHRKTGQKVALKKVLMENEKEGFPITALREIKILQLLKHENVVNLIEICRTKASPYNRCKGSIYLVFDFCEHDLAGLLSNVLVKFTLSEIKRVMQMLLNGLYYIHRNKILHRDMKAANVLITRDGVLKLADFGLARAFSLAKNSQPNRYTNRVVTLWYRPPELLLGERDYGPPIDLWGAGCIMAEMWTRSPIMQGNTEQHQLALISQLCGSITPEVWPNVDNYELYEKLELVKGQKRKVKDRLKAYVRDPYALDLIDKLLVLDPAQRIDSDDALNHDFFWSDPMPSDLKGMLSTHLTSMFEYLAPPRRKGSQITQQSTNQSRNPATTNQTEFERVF
CDK12/Cyclin K, sequence (O75909 whole entry, the tested form may be a part): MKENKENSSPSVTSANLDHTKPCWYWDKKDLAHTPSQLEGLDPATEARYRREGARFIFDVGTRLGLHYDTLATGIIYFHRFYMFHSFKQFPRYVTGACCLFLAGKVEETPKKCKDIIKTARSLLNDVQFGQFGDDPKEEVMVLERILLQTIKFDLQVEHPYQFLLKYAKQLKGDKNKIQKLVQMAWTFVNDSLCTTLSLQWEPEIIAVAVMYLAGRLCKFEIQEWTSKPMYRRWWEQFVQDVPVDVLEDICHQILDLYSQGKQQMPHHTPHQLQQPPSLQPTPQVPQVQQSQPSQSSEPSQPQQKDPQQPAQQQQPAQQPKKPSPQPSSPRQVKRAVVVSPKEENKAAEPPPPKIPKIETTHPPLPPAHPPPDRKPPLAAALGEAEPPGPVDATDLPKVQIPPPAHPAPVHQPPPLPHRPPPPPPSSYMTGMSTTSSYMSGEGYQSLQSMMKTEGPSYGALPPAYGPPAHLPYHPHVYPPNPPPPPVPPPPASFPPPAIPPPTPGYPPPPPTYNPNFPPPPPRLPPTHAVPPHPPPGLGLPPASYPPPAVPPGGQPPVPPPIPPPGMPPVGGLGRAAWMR
CDK12/Cyclin K, sequence (Q9NYV4 whole entry, the tested form may be a part): as the sequence (Q9NYV4 whole entry) above
CDK8/Cyclin C, sequence (P49336 whole entry, the tested form may be a part): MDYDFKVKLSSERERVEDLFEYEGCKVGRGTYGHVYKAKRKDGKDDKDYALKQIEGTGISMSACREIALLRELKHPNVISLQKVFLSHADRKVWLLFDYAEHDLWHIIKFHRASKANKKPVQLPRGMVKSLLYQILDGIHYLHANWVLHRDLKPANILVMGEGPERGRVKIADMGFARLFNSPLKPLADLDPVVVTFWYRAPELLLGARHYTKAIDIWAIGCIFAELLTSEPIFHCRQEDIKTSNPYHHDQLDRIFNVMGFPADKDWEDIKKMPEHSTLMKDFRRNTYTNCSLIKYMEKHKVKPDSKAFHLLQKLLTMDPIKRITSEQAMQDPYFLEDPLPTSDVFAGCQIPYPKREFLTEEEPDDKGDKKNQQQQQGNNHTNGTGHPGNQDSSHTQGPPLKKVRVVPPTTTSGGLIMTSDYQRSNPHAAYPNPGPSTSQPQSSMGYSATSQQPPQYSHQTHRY
CDK8/Cyclin C, sequence (P24863 whole entry, further chain, the tested form may be a part): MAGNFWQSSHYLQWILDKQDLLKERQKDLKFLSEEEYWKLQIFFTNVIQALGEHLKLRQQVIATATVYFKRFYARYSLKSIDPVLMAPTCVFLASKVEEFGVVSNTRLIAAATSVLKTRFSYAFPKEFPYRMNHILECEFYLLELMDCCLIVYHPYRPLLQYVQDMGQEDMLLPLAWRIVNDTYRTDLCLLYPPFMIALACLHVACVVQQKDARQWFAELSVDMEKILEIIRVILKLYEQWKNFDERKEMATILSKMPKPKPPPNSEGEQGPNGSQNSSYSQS

## CC(C)C(=O)OC[C@@H]1O[C@@H](n2cnc(N)c3c(C(N)=O)c(Br)nc2-3)[C@@H](O)[C@@H]1O
CDK12/Cyclin K
  IC50: 0.11 µM
CDK9/cyclin T1
  IC50: 0.22 µM
[1]
  IC50: 0.259 µM
CDK7/Cyclin H/MNAT1
  IC50: 1.2 µM

## Cn1cc(-c2ccc(N(C(=O)NCc3ccccc3)[C@H]3CC[C@@H](Nc4ccc(C#N)cn4)CC3)cc2)cn1
CDK12/Cyclin K
  IC50: > 30 µM
CDK9/cyclin T1
  IC50: > 30 µM
[2]
  IC50: > 10 µM
CDK8/Cyclin C
  IC50: > 10 µM
CDK7/Cyclin H/MNAT1
  IC50: > 10 µM

## Cn1cc(-c2ccc(N(C(=O)NCc3ccccc3)[C@H]3CC[C@H](Nc4ccc(C#N)cn4)CC3)cc2)ccc1=O
CDK9/cyclin T1
  IC50: 16 µM
CDK8/Cyclin C
  IC50: > 10 µM
[3]
  solubility: 7.7 µg/mL (≈ 14.5 µM)
[4]
  chromatographic logD: 2.4
[5]
  Papp at 3 h, 10 µM: 27.3 ×10⁻⁶ cm/s
SK-BR-3
  GI50: 0.8 µM
[6]
  inhibition: > 80%
[7]
  inhibition: > 80%
[8]
  inhibition: > 80%
[9]
  TDI: inactive
CDK7/Cyclin H/MNAT1
  IC50: > 10 µM
